Data: ChEMBL document CHEMBL1126823, “Benextramine-neuropeptide Y receptor interactions: contribution of the benzylic moieties to [3H]neuropeptide Y displacement activity” (J Med Chem, 1993)

How the values were obtained:
[1] = Binding affinity against rat NPY receptor by using [3H]NPY as radioligand
Outline: (§1)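 Male Sprague-Dawley rat (250-300 g) brain membrane homogenate (1.2-1.6 mg protein/mL) incubated with 1.0 nM [3H]NPY and analog 10^-3 to 10^-7 M in Krebs-Ringer bicarbonate/50 mM phosphate, 0.1% BSA, 0.05% bacitracin, pH 7.4, 90 min at 25 °C. Nonspecific binding defined with 1 µM NPY. Filtration onto PEI-treated glass-fiber filters, scintillation counting. IC50 from competitive binding isotherm fit.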

Rattus norvegicus = organism: Rattus norvegicus; experiment: Displacement of [3H]NPY from rat brain NPY receptor compared to benextramine; outline: as §1
[2] = Relative potency of compound at alpha-adrenoceptor to that of benextramine was measured by ability to antagonize the effect of epinephrine on the contractions of the electrically stimulated rat vas deferens; assay type: tissue-based

| IC50 [1] | Relative activity (Rattus norvegicus) | Structure (SMILES) | Relative activity [2] |
| --- | --- | --- | --- |
| 57.6 µM | 1 | COc1ccccc1CNCCCCCCNCCSSCCNCCCCCCNCc1ccccc1OC [BENEXTRAMINE] | 1 |
| 46.7 µM | 1.2 | Clc1cccc(CNCCCCCCNCCSSCCNCCCCCCNCc2cccc(Cl)c2)c1 | 0.46 |
| 21.5 µM | 2.7 | COc1cccc(CNCCCCCCNCCSSCCNCCCCCCNCc2cccc(OC)c2)c1 | 0.72 |
| 20.3 µM | 2.8 | Oc1cccc(CNCCCCCCNCCSSCCNCCCCCCNCc2cccc(O)c2)c1 | 0.24 |
| 37.8 µM | 1.5 | Clc1ccc(CNCCCCCCNCCSSCCNCCCCCCNCc2ccc(Cl)cc2)cc1 | 0.5 |
| 79.9 µM | 0.7 | Clc1ccccc1CNCCCCCCNCCSSCCNCCCCCCNCc1ccccc1Cl | 0.44 |
| 191 µM | 0.3 | c1ccc(CNCCCCCCNCCSSCCNCCCCCCNCc2ccccc2)cc1 | 0.9 |
| > 1400 µM | < 0.04 | NCCCCCCNCCSSCCNCCCCCCN | 0.27 |
| 31.3 µM | 1.8 | c1ccc2cc(CNCCCCCCNCCSSCCNCCCCCCNCc3ccc4ccccc4c3)ccc2c1 | 0.27 |
| 44.1 µM | 1.3 | COc1ccc(CNCCCCCCNCCSSCCNCCCCCCNCc2ccc(OC)cc2)cc1 | 0.81 |
| 162 µM | 0.4 | Oc1ccc(CNCCCCCCNCCSSCCNCCCCCCNCc2ccc(O)cc2)cc1 | 0.14 |
| 50.6 µM | 1.1 | Oc1ccccc1CNCCCCCCNCCSSCCNCCCCCCNCc1ccccc1O | 0.36 |
